These results are taken from ChEMBL document CHEMBL4043069, “Streptenols F-I Isolated from the Marine-Derived Streptomyces misionensis BAT-10-03-023” (2017).

Holding throughout (type): functional
In one test the test system is A549. Briefly: Cytotoxicity against human A549 cells assessed as inhibition of cell growth. The gist of the method: (§1)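 Human tumour lines were used: A-549 lung carcinoma, MDA-MB-231 breast adenocarcinoma, HT-29 colorectal carcinoma and PSN1 pancreatic adenocarcinoma. The compounds were tested across doses. GI50, the concentration giving 50% growth inhibition, was derived from dose-response data by a literature procedure. Survival was estimated with the National Cancer Institute algorithm, and three dose-response parameters were calculated.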

The subject of a further test is HT-29. The experiment in a line: Cytotoxicity against human HT-29 cells assessed as inhibition of cell growth. The gist of the method: as §1
The test system of the next test is PSN1. The experiment in a line: Cytotoxicity against human PSN1 cells assessed as inhibition of cell growth. Summed up: as §1
Another test relates to MDA-MB-231. Briefly: Cytotoxicity against human MDA-MB-231 cells assessed as inhibition of cell growth. The gist of the method:
as §1

Usually GI50 stands for the concentration giving 50% growth inhibition. As for `C/C=C/CCC(=O)C[C@@H](O)CCO[C@]1(CC/C=C/C)C[C@@H](O)CCO1`, the concentration for 50% growth inhibition (GI50) in the test with A549, in the test on HT-29, in the test on PSN1 and in the test with MDA-MB-231 was 28 µM in each case.
In the case of `C/C=C/C=C/C(=O)C[C@H](CCO)OC`, the GI50 with A549 came out at 50 µM; with HT-29, 49 µM; in the test on PSN1 it was 50 µM; in the test with MDA-MB-231, 30 µM.
As to `C/C=C/CCC(=O)C[C@@H](O)CCO`, the GI50 with A549, with HT-29, with PSN1 and in the test with MDA-MB-231 was 54 µM in each case.
For the molecule `C/C=C/C=C/C(=O)CC(CCO)OCC[C@H](O)CC(=O)/C=C/C=C/C` (some centres undefined), the GI50 in the test on A549, with HT-29, with PSN1 and in the test on MDA-MB-231 was 29 µM each time.
Turning to `C/C=C/C=C/C(=O)CC(CCO)OCC[C@H](O)CC(=O)CC/C=C/C` (some centres undefined), the GI50 in the test with A549, in the test with HT-29, in the test with PSN1 and in the test on MDA-MB-231 was 28 µM in each case.
On to `C/C=C/C=C/C(=O)C[C@@H](O)CCO`, for which the GI50 with A549, in the test on HT-29, with PSN1 and with MDA-MB-231 was 54 µM throughout.
